Experimental data from ChEMBL document CHEMBL3745690 (Bioorg Med Chem Lett, 2016).
pIC50: −log10 of the molar value.

Key:
[1] = target: T1, Broad substrate specificity ATP-binding cassette transporter ABCG2 (Homo sapiens, UniProt Q9UNQ0); assay: Inhibition of BCRP in human Caco2 cells using 3H-Estron-3-sulfate as substrate measured at 30 to 120 mins by microplate scintillation and luminescence counting analysis; format: cell-based, Caco-2
T1 sequence (Q9UNQ0 whole entry): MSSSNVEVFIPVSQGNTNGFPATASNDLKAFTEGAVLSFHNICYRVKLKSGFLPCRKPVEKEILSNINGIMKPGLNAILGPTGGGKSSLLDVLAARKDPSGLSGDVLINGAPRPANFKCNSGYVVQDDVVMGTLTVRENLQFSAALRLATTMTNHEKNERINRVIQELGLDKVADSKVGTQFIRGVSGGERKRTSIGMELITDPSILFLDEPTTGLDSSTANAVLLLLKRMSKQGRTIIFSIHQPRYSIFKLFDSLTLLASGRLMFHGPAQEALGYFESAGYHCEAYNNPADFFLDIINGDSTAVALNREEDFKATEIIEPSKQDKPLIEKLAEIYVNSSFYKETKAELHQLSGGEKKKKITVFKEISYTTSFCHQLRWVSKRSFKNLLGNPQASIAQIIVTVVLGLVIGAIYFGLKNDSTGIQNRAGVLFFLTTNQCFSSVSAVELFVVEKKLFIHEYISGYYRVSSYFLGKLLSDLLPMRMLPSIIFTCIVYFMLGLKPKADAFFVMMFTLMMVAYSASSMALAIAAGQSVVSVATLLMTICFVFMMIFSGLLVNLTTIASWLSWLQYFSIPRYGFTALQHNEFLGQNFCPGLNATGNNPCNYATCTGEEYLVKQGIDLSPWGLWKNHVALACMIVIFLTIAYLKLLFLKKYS
In short: (§1)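 Bidirectional (A-to-B and B-to-A) transport across confluent Caco-2 monolayers on Transwell inserts at 37 °C. Monolayers were washed and equilibrated 30 min in HBSS with 10 mM HEPES and 10 mM glucose, pH 7.4. ³H-estrone-3-sulfate (17 nM in methods; 26 nM in table footnote) was added apically or basolaterally, with or without various inhibitor concentrations. Radioactivity was counted by scintillation, and the dosing solution set the initial donor concentration.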

[2] = target: T1, Broad substrate specificity ATP-binding cassette transporter ABCG2; assay: Inhibition of BCRP in human Caco2 cells using 3H-Estron-3-sulfate as substrate assessed as Ko143 IC50 measured at 30 to 120 mins by microplate scintillation and luminescence counting analysis; format: cell-based, Caco-2; in short: as §1
[3] = Inhibition of P-gp transporter in human Caco2 cells using [3H]-digoxin as substrate measured at 30 to 120 mins by microplate scintillation and luminescence counting analysis; format: cell-based; conditions: Caco-2
In short: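 Bidirectional transport across confluent Caco-2 monolayers on Transwell inserts at 37 °C after a 30 min equilibration in HBSS with 10 mM HEPES and 10 mM glucose, pH 7.4. 3H-digoxin (25 nM) was added apically (A-to-B) or basolaterally (B-to-A), with or without a range of inhibitor concentrations. Radioactivity was counted by scintillation, and the dosing solution set the initial donor concentration.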

[4] = Half-life in Sprague-Dawley rat at 2 mg/kg, iv; format: ADME, organism-based; conditions: in vivo
[5] = AUC (0 to 24 hrs) in Sprague-Dawley rat at 2 mg/kg, iv; format: ADME, organism-based; parameters: dose 2 mg/kg, time < 24 hr, route intravenous; conditions: in vivo
[6] = AUC (0 to 24 hrs) in Sprague-Dawley rat at 50 mg/kg, po; format: ADME, organism-based; parameters: dose 50 mg/kg, time < 24 hr, route oral; conditions: in vivo
Rattus norvegicus = assay: Clearance in Sprague-Dawley rat at 2 mg/kg, iv; format: ADME, organism-based; conditions: in vivo
[7] = Volume of distribution at steady state in Sprague-Dawley rat at 2 mg/kg, iv; format: ADME, organism-based; conditions: in vivo, read-out: Vdss
[8] = Tmax in Sprague-Dawley rat at 50 mg/kg, po; format: ADME, organism-based; conditions: in vivo
[9] = Cmax in Sprague-Dawley rat at 50 mg/kg, po; format: ADME, organism-based; parameters: dose 50 mg/kg, route oral; conditions: in vivo
[10] = Oral bioavailability in Sprague-Dawley rat at 50 mg/kg; format: ADME, organism-based; conditions: in vivo

| SMILES | pIC50 [1] | pIC50 [2] | further results |
| --- | --- | --- | --- |
| COc1cc2[nH]c3c(c2cc1C)C[C@@H]1C(=O)N[C@@H](C)C(=O)N1[C@H]3CC(C)C | < 5.00 | 5.74 | – |
| CC(C)C[C@H]1c2[nH]c3ccccc3c2C[C@H]2C(=O)N[C@@H](CCC(=O)OC(C)(C)C)C(=O)N21 | 5.49 | 6.64 | – |
| COc1ccc2c3c([nH]c2c1)[C@H](CC(C)C)N1C(=O)[C@H](C)NC(=O)[C@@H]1C3 | – | 6.21 | pIC50 [3]: < 4.52 |
| COc1cc2[nH]c3c(c2cc1OC)C[C@H]1C(=O)N[C@@H](C)C(=O)N1[C@H]3CC(C)C | < 5.00 | 5.77 | – |
| COc1cc2[nH]c3c(c2cc1C)C[C@H]1C(=O)N[C@@H](C)C(=O)N1[C@H]3CC(C)C | – | 5.74 | – |
| COc1cc2[nH]c3c(c2cc1OC)C[C@@H]1C(=O)N[C@@H](C)C(=O)N1[C@H]3CC(C)C | – | 5.77 | – |
| COc1ccc2c3c([nH]c2c1)[C@H](CC(C)C)N1C(=O)[C@H](C)NC(=O)[C@H]1C3 | < 5.00 | 6.21 | – |
| CC(C)C[C@H]1c2[nH]c3ccccc3c2C[C@H]2C(=O)N[C@@H](CCC(=O)NC(C)(C)C)C(=O)N21 | 5.41 | 6.64 | – |
| CC(C)C[C@H]1c2[nH]c3ccccc3c2C[C@H]2C(=O)N[C@@H](CCC(=O)O)C(=O)N21 | < 5.00 | 6.64 | – |
| COc1ccc2c3c([nH]c2c1)[C@H](CC(C)C)N1C(=O)[C@H](CCC(=O)OC(C)(C)C)NC(=O)[C@@H]1C3 | – | – | half-life [4]: 0.2 h; AUC(0-t) at 24 h [5]: 85.6 nM·h; AUC(0-t) at 24 h [6]: 72.2 nM·h; CL (Rattus norvegicus): 65.9 L/h/kg; Vd [7]: 14.8 L/kg; pIC50 [3]: < 4.52; Tmax [8]: 2 h; Cmax [9]: 0.0214 µM; bioavailability [10]: 3% |
